Laboratory results from ChEMBL document CHEMBL1146361, “Studies on acyclic pyrimidines as inhibitors of mycobacteria” (Bioorg Med Chem, 2007).
Active and inactive are the calls of the source. No cut-off for these calls is given here.

Legend:
[1] = test system: Mycobacterium tuberculosis; experiment: Antimycobacterial activity against Mycobacterium tuberculosis H37Ra at 100 ug/mL after 24 to 48 hrs by MABA; format: functional
Outline: (§1)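 Compounds in DMSO (100× highest final concentration), diluted in 7H9GC; tested at 100, 50, 10 and 1 µg/mL in triplicate, three experiments. Frozen inoculum diluted in 7H9GC. Read visually and spectrophotometrically. […], mean given. Visual MIC = lowest concentration preventing blue-to-pink change.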

[2] = test system: Mycobacterium tuberculosis; experiment: Antimycobacterial activity against Mycobacterium tuberculosis H37Ra at 50 ug/mL after 24 to 48 hrs by MABA; format: functional; outline: as §1
[3] = test system: Mycobacterium tuberculosis; experiment: Antimycobacterial activity against Mycobacterium tuberculosis H37Ra at 10 ug/mL after 24 to 48 hrs by MABA; format: functional; outline: as §1
Mycobacterium avium [4] = experiment: Antimycobacterial activity against Mycobacterium avium ATCC 25291 at 100 ug/mL after 24 to 48 hrs by MABA; format: functional; outline: as §1
Mycobacterium avium [5] = experiment: Antimycobacterial activity against Mycobacterium avium ATCC 25291 at 50 ug/mL after 24 to 48 hrs by MABA; format: functional; outline: as §1
Mycobacterium avium [6] = experiment: Antimycobacterial activity against Mycobacterium avium ATCC 25291 at 10 ug/mL after 24 to 48 hrs by MABA; format: functional; outline: as §1
Staphylococcus aureus = experiment: Antibacterial activity against Staphylococcus aureus up to 100 ug/ml after 16 to 20 hrs by broth microdilution method; format: functional, organism-based
[7] = test system: Staphylococcus epidermidis; experiment: Antibacterial activity against Staphylococcus epidermidis up to 100 ug/ml after 16 to 20 hrs by broth microdilution method; format: functional, organism-based
Enterococcus faecalis = experiment: Antibacterial activity against Enterococcus faecalis up to 100 ug/ml after 16 to 20 hrs by broth microdilution method; format: functional, organism-based
Bacillus subtilis = experiment: Antibacterial activity against Bacillus subtilis up to 100 ug/ml after 16 to 20 hrs by broth microdilution method; format: functional, organism-based
Streptococcus pneumoniae = experiment: Antibacterial activity against Streptococcus pneumoniae up to 100 ug/ml after 16 to 20 hrs by broth microdilution method; format: functional, organism-based
Salmonella typhimurium = experiment: Antibacterial activity against Salmonella Typhimurium up to 100 ug/ml after 16 to 20 hrs by broth microdilution method; format: functional, organism-based; settings: Salmonella enterica subsp. enterica serovar Typhimurium
Escherichia coli = experiment: Antibacterial activity against Escherichia coli up to 100 ug/ml after 16 to 20 hrs by broth microdilution method; format: functional, organism-based
Proteus vulgaris = experiment: Antibacterial activity against Proteus vulgaris up to 100 ug/ml after 16 to 20 hrs by broth microdilution method; format: functional, organism-based
Pseudomonas aeruginosa = experiment: Antibacterial activity against Pseudomonas aeruginosa up to 100 ug/ml after 16 to 20 hrs by broth microdilution method; format: functional, organism-based
HepG2 = experiment: Toxicity against HepG2 cells; format: functional, cell-based; settings: Homo sapiens
Mycobacterium avium [8] = experiment: Antimycobacterial activity against Mycobacterium avium ATCC 25291 at 2 ug/mL after 24 to 48 hrs by MABA; format: functional
Mycobacterium avium [9] = experiment: Antimycobacterial activity against Mycobacterium avium ATCC 25291 at 1 ug/mL after 24 to 48 hrs by MABA; format: functional; outline: as §1
[10] = test system: Mycobacterium tuberculosis; experiment: microbe, parasite or virus in culture; settings: H37Ra

**Q.** For `C=C(N=[N+]=[N-])c1cn(COCCO)c(=O)[nH]c1=O`, which inhibition at 100 µg/mL [1] is on record?
**A.** Its inhibition at 100 µg/mL is 100%.

**Q.** What about the inhibition at 50 µg/mL [2] of the same compound?
**A.** Its inhibition at 50 µg/mL is 100%.

**Q.** And the inhibition at 10 µg/mL [3]?
**A.** Its inhibition at 10 µg/mL is 25%.

**Q.** What about the inhibition at 100 µg/mL (Mycobacterium avium [4]) of the same compound?
**A.** The inhibition at 100 µg/mL was 50%.

**Q.** What about the inhibition at 50 µg/mL (Mycobacterium avium [5]) of the same compound?
**A.** Its inhibition at 50 µg/mL is 50%.

**Q.** What about the inhibition at 10 µg/mL (Mycobacterium avium [6]) of the same compound?
**A.** The inhibition at 10 µg/mL was 50%.

**Q.** What about the Activity (Staphylococcus aureus) of the same compound?
**A.** Its Activity is “inactive”.

**Q.** What about the Activity [7] of the same compound?
**A.** Its Activity is “inactive”.

**Q.** What about the Activity (Enterococcus faecalis) of the same compound?
**A.** Its Activity is “inactive”.

**Q.** And the Activity (Bacillus subtilis)?
**A.** The Activity was “inactive”.

**Q.** And the Activity (Streptococcus pneumoniae)?
**A.** Its Activity is “inactive”.

**Q.** And the Activity (Salmonella typhimurium)?
**A.** Its Activity is “inactive”.

**Q.** What about the Activity (Escherichia coli) of the same compound?
**A.** The Activity was “inactive”.

**Q.** What about the Activity (Proteus vulgaris) of the same compound?
**A.** The Activity was “inactive”.

**Q.** And the Activity (Pseudomonas aeruginosa)?
**A.** The Activity was “inactive”.

**Q.** What about the Activity (HepG2) of the same compound?
**A.** The Activity was “Not toxic”.

**Q.** With `CC[C@H]1OC(=O)[C@H](C)[C@@H](O[C@H]2C[C@@](C)(OC)[C@@H](O)[C@H](C)O2)[C@H](C)[C@@H](O[C@@H]2O[C@H](C)C[C@H](N(C)C)[C@H]2O)[C@](C)(OC)C[C@@H](C)C(=O)[C@H](C)[C@@H](O)[C@]1(C)O` [CLARITHROMYCIN] as the compound, how does the inhibition at 2 µg/mL (Mycobacterium avium [8]) read?
**A.** Its inhibition at 2 µg/mL is 95%.

**Q.** How did the inhibition at 100 µg/mL [1] turn out when `CCCCCCCCC#Cc1cn(COC(CO)CO)c(=O)[nH]c1=O` was run?
**A.** The inhibition at 100 µg/mL was 100%.

**Q.** What about the inhibition at 50 µg/mL [2] of the same compound?
**A.** Its inhibition at 50 µg/mL is 100%.

**Q.** And the inhibition at 10 µg/mL [3]?
**A.** Its inhibition at 10 µg/mL is 50%.

**Q.** What about the inhibition at 100 µg/mL (Mycobacterium avium [4]) of the same compound?
**A.** Its inhibition at 100 µg/mL is 100%.

**Q.** And the inhibition at 50 µg/mL (Mycobacterium avium [5])?
**A.** The inhibition at 50 µg/mL was 25%.

**Q.** And the Activity (Staphylococcus aureus)?
**A.** The Activity was “inactive”.

**Q.** What about the Activity [7] of the same compound?
**A.** Its Activity is “inactive”.

**Q.** And the Activity (Enterococcus faecalis)?
**A.** Its Activity is “inactive”.

**Q.** And the Activity (Bacillus subtilis)?
**A.** The Activity was “inactive”.

**Q.** What about the Activity (Streptococcus pneumoniae) of the same compound?
**A.** The Activity was “inactive”.

**Q.** And the Activity (Salmonella typhimurium)?
**A.** The Activity was “inactive”.

**Q.** And the Activity (Escherichia coli)?
**A.** The Activity was “inactive”.

**Q.** What about the Activity (Proteus vulgaris) of the same compound?
**A.** Its Activity is “inactive”.

**Q.** And the Activity (Pseudomonas aeruginosa)?
**A.** The Activity was “inactive”.

**Q.** What about the Activity (HepG2) of the same compound?
**A.** The Activity was “Not toxic”.

**Q.** What does the source list for `[N-]=[N+]=NC(CI)c1cn(COCCO)c(=O)[nH]c1=O` (stereo unspecified)?
**A.** inhibition at 100 µg/mL [1]: 100%; inhibition at 50 µg/mL [2]: 100%; inhibition at 10 µg/mL [3]: 50%; inhibition at 100 µg/mL (Mycobacterium avium [4]): 50%; inhibition at 50 µg/mL (Mycobacterium avium [5]): 50%; Activity (Staphylococcus aureus): inactive; Activity [7]: inactive; Activity (Enterococcus faecalis): inactive; Activity (Bacillus subtilis): inactive; Activity (Streptococcus pneumoniae): inactive; Activity (Salmonella typhimurium): inactive; Activity (Escherichia coli): inactive; Activity (Proteus vulgaris): inactive; Activity (Pseudomonas aeruginosa): inactive; Activity (HepG2): Not toxic

**Q.** Which results are given for `[N-]=[N+]=NC(CCl)c1cn(COCCO)c(=O)[nH]c1=O` (stereo unspecified)?
**A.** inhibition at 100 µg/mL [1]: 100%; inhibition at 50 µg/mL [2]: 100%; inhibition at 10 µg/mL [3]: 50%; inhibition at 100 µg/mL (Mycobacterium avium [4]): 100%; inhibition at 50 µg/mL (Mycobacterium avium [5]): 100%; inhibition at 10 µg/mL (Mycobacterium avium [6]): 50%; Activity (Staphylococcus aureus): inactive; Activity [7]: inactive; Activity (Enterococcus faecalis): inactive; Activity (Bacillus subtilis): inactive; Activity (Streptococcus pneumoniae): inactive; Activity (Salmonella typhimurium): inactive; Activity (Escherichia coli): inactive; Activity (Proteus vulgaris): inactive; Activity (Pseudomonas aeruginosa): inactive; Activity (HepG2): Not toxic

**Q.** Which results are given for `CO[C@H]1/C=C/O[C@@]2(C)Oc3c(C)c(O)c4c(O)c(c(/C=N/N5CCN(C)CC5)c(O)c4c3C2=O)NC(=O)/C(C)=C\C=C\[C@H](C)[C@H](O)[C@@H](C)[C@@H](O)[C@@H](C)[C@H](OC(C)=O)[C@@H]1C` [RIFAMPIN]?
**A.** inhibition at 1 µg/mL (Mycobacterium avium [9]): 100%; inhibition at 2 µg/mL (Mycobacterium avium [8]): 90%; inhibition at 1 µg/mL [10]: 100%
